Measurements as given in ChEMBL document CHEMBL3124843, “Synthesis, cytostatic, antimicrobial, and anti-HCV activity of 6-substituted 7-(het)aryl-7-deazapurine ribonucleosides” (J Med Chem, 2014).
pEC50, pIC50: −log10 of the molar value. Calls of active or inactive are those of the source. How the calls were made is not given here.

What was measured:
[1] = Cytotoxicity against human HuH7 cells infected with Hepatitis C virus subtype 2a; format: cell-based, Huh-7
Hepatitis C virus [2] = experiment: Antiviral activity against Hepatitis C virus subtype 2a infected in human HuH7 cells; format: functional, organism-based, Hepacivirus hominis; conditions: genotype 2a, Huh-7
[3] = Cytotoxicity against human HuH7 cells infected with Hepatitis C virus subtype 1b; format: cell-based, Huh-7
Hepatitis C virus [4] = experiment: Antiviral activity against Hepatitis C virus subtype 1b infected in human HuH7 cells; format: functional, organism-based, Hepacivirus hominis; conditions: genotype 1b, Huh-7
Candida tropicalis = experiment: Antifungal activity against Candida tropicalis after 48 hrs; format: functional, organism-based
Pichia kudriavzevii = experiment: Antifungal activity against Candida crusei after 48 hrs; format: functional, organism-based
Candida parapsilosis = experiment: Antifungal activity against Candida parapsilosis after 48 hrs; format: functional, organism-based
Candida albicans = experiment: Antifungal activity against Candida albicans after 48 hrs; format: functional, organism-based
Pseudomonas aeruginosa [5] = experiment: Antibacterial activity against multi-resistant Pseudomonas aeruginosa A/16575 after 24 hrs; format: functional, organism-based
Escherichia coli [6] = experiment: Antibacterial activity against multi-resistant Escherichia coli C/16702 after 24 hrs; format: functional, organism-based
[7] = system: Staphylococcus haemolyticus; experiment: Antibacterial activity against methicillin-resistant Staphylococcus haemolyticus A/16568 after 24 hrs; format: functional, organism-based
Staphylococcus aureus [8] = experiment: Antibacterial activity against methicillin-resistant Staphylococcus aureus MRSA 4591 after 24 hrs; format: functional, organism-based
Pseudomonas aeruginosa [9] = experiment: Antibacterial activity against Pseudomonas aeruginosa CCM 3955 after 24 hrs; format: functional, organism-based
Escherichia coli [10] = experiment: Antibacterial activity against Escherichia coli CCM 3954 after 24 hrs; format: functional, organism-based
Staphylococcus aureus [11] = experiment: Antibacterial activity against Staphylococcus aureus CCM 3953 after 24 hrs; format: functional, organism-based
Enterococcus faecalis = experiment: Antibacterial activity against Enterococcus faecalis CCM 4224 after 24 hrs; format: functional, organism-based
[12] = Antiproliferative activity against human HeLaS3 cells after 72 hrs by XTT assay; format: functional, cell-based; conditions: HeLa S3, 72 h
How it was run: (§1)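 Antiproliferative test on HL-60 promyelocytic leukemia and HeLa S3 cervical carcinoma cells growing in liquid suspension.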

HL-60 = experiment: Antiproliferative activity against human HL60 cells after 72 hrs by XTT assay; format: functional, cell-based; conditions: HL-60, 72 h; how it was run: as §1
HepG2 = experiment: Antiproliferative activity against human HepG2 cells after 72 hrs by XTT assay; format: functional, cell-based; conditions: HepG2, 72 h
MRC5 = experiment: Cytostatic activity against human MRC5 cells after 72 hrs by MTT assay; format: ADME, cell-based; conditions: MRC5, 72 h
How it was run: (§2)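 IC50 is the concentration that cuts cell growth by 50%, read by quantitative metabolic MTT staining after a 3-day treatment. The resistant sublines were made by raising the concentration of the cytotoxic drug step by step. CEM-DNR-bulk (daunorubicin-selected) stably overexpresses mrp-1. K562-TAX (paclitaxel-selected) expresses only mdr-1. HCT116p53−/− carries null p53 alleles. BJ and MRC-5 are nonmalignant fibroblasts.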

BJ = experiment: Cytostatic activity against human BJ cells after 72 hrs by MTT assay; format: ADME, cell-based; how it was run: as §2
HCT-116 [13] = experiment: Cytostatic activity against p53-deficient human HCT116 cells after 72 hrs by MTT assay; format: functional, cell-based; conditions: HCT-116, 72 h; how it was run: as §2
HCT-116 [14] = experiment: Cytostatic activity against human HCT116 cells after 72 hrs by MTT assay; format: functional, cell-based; conditions: HCT-116, 72 h; how it was run: as §2
A549 = experiment: Cytostatic activity against human A549 cells after 72 hrs by MTT assay; format: functional, cell-based; conditions: A549, 72 h; how it was run: as §2
K562 [15] = experiment: Cytostatic activity against paclitaxel-resistant human K562 cells after 72 hrs by MTT assay; format: functional, cell-based; conditions: K562, 72 h; how it was run: as §2
K562 [16] = experiment: Cytostatic activity against human K562 cells after 72 hrs by MTT assay; format: functional, cell-based; conditions: K562, 72 h; how it was run: as §2
[17] = Cytostatic activity against human CEM-DNR-bulk cells after 72 hrs by MTT assay; format: functional, cell-based; how it was run: as §2
CCRF-CEM = experiment: Cytostatic activity against human CCRF-CEM cells after 72 hrs by MTT assay; format: functional, cell-based; how it was run: as §2

| SMILES | CC50 [1] | pEC50 (Hepatitis C virus [2]) | CC50 [3] | pEC50 (Hepatitis C virus [4]) | Activity (Candida tropicalis) | Activity (Pichia kudriavzevii) | Activity (Candida parapsilosis) | Activity (Candida albicans) | Activity (Pseudomonas aeruginosa [5]) | Activity (Escherichia coli [6]) | Activity [7] | Activity (Staphylococcus aureus [8]) | Activity (Pseudomonas aeruginosa [9]) | Activity (Escherichia coli [10]) | Activity (Staphylococcus aureus [11]) | Activity (Enterococcus faecalis) | pIC50 [12] | pIC50 (HL-60) | pIC50 (HepG2) | pIC50 (MRC5) | further results |
| --- | --- | --- | --- | --- | --- | --- | --- | --- | --- | --- | --- | --- | --- | --- | --- | --- | --- | --- | --- | --- | --- |
| C#Cc1cn([C@@H]2O[C@H](CO)[C@@H](O)[C@H]2O)c2ncnc(OC)c12 | > 44 µM | < 4.36 | > 44 µM | 6.74 | inactive | inactive | inactive | inactive | inactive | inactive | inactive | inactive | inactive | inactive | inactive | inactive | 5.76 | 6.72 | 4.90 | < 4.00 | pIC50 (BJ): 4.01; pIC50 (HCT-116 [13]): 5.29; pIC50 (HCT-116 [14]): 5.39; pIC50 (A549): 5.09; pIC50 (K562 [15]): 6.42; pIC50 (K562 [16]): 6.52; pIC50 [17]: 5.46; pIC50 (CCRF-CEM): < 4.70 |
| COc1nc(N)nc2c1c(-c1cc3ccccc3o1)cn2[C@@H]1O[C@H](CO)[C@@H](O)[C@H]1O | > 44 µM | 4.68 | > 44 µM | 5.05 | inactive | inactive | inactive | inactive | inactive | inactive | inactive | inactive | inactive | inactive | inactive | inactive | < 4.70 | < 4.70 | < 4.70 | 4.64 | pIC50 (BJ): 4.59; pIC50 (HCT-116 [13]): < 4.70; pIC50 (HCT-116 [14]): < 4.70; pIC50 (A549): < 4.70; pIC50 (K562 [15]): 4.81; pIC50 (K562 [16]): 4.84; pIC50 [17]: 4.78; pIC50 (CCRF-CEM): 4.90 |
| COc1ncnc2c1ccn2[C@@H]1O[C@H](CO)[C@@H](O)[C@H]1O | > 44 µM | < 4.36 | > 44 µM | < 4.36 | inactive | inactive | inactive | inactive | inactive | inactive | inactive | inactive | inactive | inactive | inactive | inactive | < 4.70 | < 4.70 | < 4.70 | < 4.00 | pIC50 (BJ): < 4.00; pIC50 (HCT-116 [13]): < 4.70; pIC50 (HCT-116 [14]): < 4.70; pIC50 (A549): < 4.70; pIC50 (K562 [15]): < 4.70; pIC50 (K562 [16]): < 4.70; pIC50 [17]: < 4.70; pIC50 (CCRF-CEM): < 4.70 |
| CNc1ncnc2c1c(-c1cc3ccccc3o1)cn2[C@@H]1O[C@H](CO)[C@@H](O)[C@H]1O | > 44 µM | 4.87 | > 44 µM | 5.69 | inactive | inactive | inactive | inactive | inactive | inactive | inactive | inactive | inactive | inactive | inactive | inactive | < 4.70 | 5.05 | < 4.70 | 4.12 | pIC50 (BJ): 4.12; pIC50 (HCT-116 [13]): < 4.70; pIC50 (HCT-116 [14]): < 4.70; pIC50 (A549): < 4.70; pIC50 (K562 [15]): < 4.70; pIC50 (K562 [16]): < 4.70; pIC50 [17]: < 4.70; pIC50 (CCRF-CEM): < 4.70 |
| Nc1nc(N)c2c(-c3cc4ccccc4o3)cn([C@@H]3O[C@H](CO)[C@@H](O)[C@H]3O)c2n1 | > 44 µM | 4.94 | > 44 µM | 5.25 | inactive | inactive | inactive | inactive | inactive | inactive | inactive | inactive | inactive | inactive | inactive | inactive | < 4.70 | < 4.82 | < 4.70 | 4.11 | pIC50 (BJ): < 4.00; pIC50 (HCT-116 [13]): 4.85; pIC50 (HCT-116 [14]): < 4.70; pIC50 (A549): < 4.70; pIC50 (K562 [15]): < 4.70; pIC50 (K562 [16]): 4.73; pIC50 [17]: < 4.70; pIC50 (CCRF-CEM): < 4.70 |
| Cc1ncnc2c1c(-c1ccccc1)cn2[C@@H]1O[C@H](CO)[C@@H](O)[C@H]1O | > 44 µM | < 4.36 | > 44 µM | 4.46 | inactive | inactive | inactive | inactive | inactive | inactive | inactive | inactive | inactive | inactive | inactive | inactive | < 4.70 | < 4.70 | < 4.70 | < 4.00 | pIC50 (BJ): < 4.00; pIC50 (HCT-116 [13]): 4.02; pIC50 (HCT-116 [14]): < 4.00; pIC50 (A549): < 4.70; pIC50 (K562 [15]): < 4.70; pIC50 (K562 [16]): < 4.70; pIC50 [17]: < 4.70; pIC50 (CCRF-CEM): < 4.70 |
